Screens deposited in PubChem BioAssay by several laboratories.
Hits are enriched below; roughly 1.1% of the tested compounds scored in any of these assays.
Calpain2 inh = calpain II (pig) inhibition | AID 1236 | purified calpain II, fluorogenic peptide substrate, 30 min | 220,000 tested, 0.37% active | inhibition, % at 16 µM;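 active = inhibition above about 50%, limit read from the data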
RBBP9 inhibitor = blocks human serine hydrolase RBBP9; O75884; recombinant RBBP9, FP-Rh probe fluorescence polarization; inhibition, % at 7.94 µM; 220,000 tested, 0.2% active; AID 1515;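 active = inhibition above the campaign mean of all tested compounds plus 3 SD, cut at about 14% in these data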;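 also: plate controls were DMSO wells with RBBP9 for no effect and wells lacking RBBP9 protein for full effect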
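System: RBBP9 protein | Quantity: 2.5 µM RBBP9 dispensing solution, before mixing | Reagent: FP-Rh probe, 375 nM dispensing solution | Timing: Enzyme-compound preincubation 30 min, then probe labeling 45 min, 25 °C | Measured by: Fluorescence polarization | Read-out: % inhibition | Replication: One well per compound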
NCF1 inh = p47phox (human) inhibition | inhibition, % at 24.7 µM | P14598 | 220,000 tested, 0.53% active | p47phox/p22phox peptide binding, fluorescence polarization, 2 h | AID 1274;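 active = inhibition above about 30%, limit read from the data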;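 also: 0% = p47phox with labelled peptide and 100% = labelled peptide alone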
Target sequence (P14598 whole entry, looked up): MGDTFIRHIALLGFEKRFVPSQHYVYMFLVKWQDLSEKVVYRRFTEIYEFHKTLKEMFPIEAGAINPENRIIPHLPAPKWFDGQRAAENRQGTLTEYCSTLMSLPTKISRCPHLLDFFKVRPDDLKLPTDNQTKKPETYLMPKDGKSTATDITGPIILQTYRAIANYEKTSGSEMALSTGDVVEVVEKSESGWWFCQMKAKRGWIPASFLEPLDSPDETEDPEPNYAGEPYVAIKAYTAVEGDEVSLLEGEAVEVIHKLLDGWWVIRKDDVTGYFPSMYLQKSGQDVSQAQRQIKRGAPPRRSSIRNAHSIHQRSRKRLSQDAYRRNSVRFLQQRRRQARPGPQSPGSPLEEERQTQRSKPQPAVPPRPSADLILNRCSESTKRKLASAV
Furin inhibitor = inhibitors of human furin; P09958; purified furin, fluorogenic substrate cleavage; inhibition, % at 20 µM or 30 µM; 220,000 tested, 0.061% active; in the data active = inhibition above about 25%
RBBP9 confirm = confirmation of human RBBP9 inhibitors. shares compounds with RBBP9 inhibitor. recombinant RBBP9, FP-Rh probe fluorescence polarization. inhibition, % at 7.94 µM. 410 tested, 36% active;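 active = inhibition above the hit cutoff derived for the primary screen, cut at about 15% in these data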;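 also: 0% = RBBP9 with DMSO and 100% = wells lacking RBBP9 protein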
Active calls of the source: *; nt = no result given.

SMILES	Calpain2 inh	RBBP9 inhibitor	NCF1 inh	Furin inhibitor	RBBP9 confirm
Cc1ccc(C(=O)C[n+]2cc(-c3ccc(C)cc3)n3c2CCCCC3)cc1	31	21*	-5	-8	3
CCC(=O)Oc1ccc(C/C(=N\O)c2ccc(O)cc2O)o1	0	31*	-5	-2	52*
COc1cc2[nH]c(=S)nc(Nc3ccc(NC(C)=O)cc3)c2cc1OC	-8	29*	-11	-8	52*
Cc1cc[n+](CC(=O)Nc2cc(C(F)(F)F)ccc2Cl)cc1	18	18*	3	-28	4
Cc1ccc2cc(C)c3nnc(SCC(=O)Nc4nc5c(s4)CCCC5)n3c2c1C	-134	-2	-11	-14	nt
Cc1ccc(NC2c3ncccc3C(=O)N2c2ccccc2C)cc1C (stereo not drawn)	20	18*	1	-15	24*
Cc1nc2c(C#N)c[nH]n2c(=O)c1CCO	14	-9	2	-24	nt
Cc1ccc(S(=O)(=O)N2CCC(=O)N(C(COCc3cccc(C(F)(F)F)c3)C(C)C)CC2)cc1 (stereo not drawn)	33	3	4	1	nt
CCOC(=O)c1cccc(-n2c(C)nc3ccccc3c2=O)c1	5	-4	3	-21	nt
COc1ccc(-c2[nH]c(-c3ccccc3)nc2SCC(=O)Nc2nccs2)cc1	-2	26*	0	1	13
Cc1cc(C)cc(OCC(=O)Nc2ccc(CN3CCCCC3)cc2)c1	-8	5	-3	-18	nt
Cn1c(N)c(C(=O)COC(=O)C2(c3ccc(Cl)cc3)CCCC2)c(=O)n(C)c1=O	17	2	-7	-20	nt
Cc1cccc2c(N=O)c(O)[nH]c12	13	24*	-26	-15	53*
O=C1C2CC=CCC2C(=O)N1Cc1ccccc1 (stereo not drawn)	-20	19*	-5	-16	9
COc1ccc(N/C=C2\CCc3ccccc3C2=O)cc1	15	18*	-4	-19	13
COc1ccc(NC(=O)COc2nc3ccccc3nc2N2CCOCC2)c(OC)c1	-16	-3	-3	-6	nt
C=CCOc1ccc(CNc2ccc3[nH]c(=O)[nH]c3c2)cc1OCC	-5	18*	-4	-26	14*
COc1ccc2c(c1)c1ccc3c(c1n2C)C(=O)C=CC3=O	-36	63*	10	-13	71*
CC1(C)NC(=O)NC2(C)NC(=O)NC(C)(C)C12 (stereo not drawn)	-21	20*	-9	-8	11
N#Cc1ncc(C(F)(F)F)cc1Sc1ccc(N)cc1	7	19*	-4	-17	7
Cc1ccccc1C(=O)NC(CC(C)C)C(=O)NN1C(=O)c2ccccc2C1=O (stereo not drawn)	-22	-1	-15	-24	nt
Cc1cc(C)n2c(SCC(=O)N(C)C3CCCCC3)nnc2n1	-63	-2	-4	-20	nt
CCOc1ccc(S(=O)(=O)Nc2nc3ccccc3nc2Nc2ccc(N3CCOCC3)cc2)cc1	-14	17*	-11	-7	11
CCOc1ccc(S(=O)(=O)Nc2cc(Sc3ncn[nH]3)c3oc(=O)sc3c2)cc1	-63	22*	-11	-9	20*
O=C(O)COc1ccccc1C(Nc1cccnc1)c1cc(Cl)c2cccnc2c1O (stereo not drawn)	-72	-2	1	-26	nt
COc1cc2c(cc1NC(=S)NC(=O)/C=C/c1ccco1)oc1ccccc12	-7	1	-14	15	nt
Oc1ccc(O)c(-c2cnns2)c1	-1	18*	5	-28	55*
Cc1ccc2c(c1)c1ccc3c(c1n2C)C(=O)C=CC3=O	-28	5	5	-13	nt
